Results reported in ChEMBL document CHEMBL1143907, “Synthesis, nicotinic acetylcholine receptor binding, and pharmacological properties of 3'-(substituted phenyl)deschloroepibatidine analogs” (Bioorg Med Chem, 2008).

Key:
[1] = molecular target: Neuronal acetylcholine receptor; alpha4/beta2 (Rattus norvegicus, UniProt P09483+P12390); assay: Displacement of [3H]epibatidine from alpha-4-beta-2 nAChR in rat cerebral cortex; format: tissue-based
[2] = molecular target: Neuronal acetylcholine receptor subunit alpha-7 (Rattus norvegicus, UniProt Q05941); assay: Displacement of [125I]iodoMLA from alpha-7 nAChR in rat cerebral cortex; format: tissue-based
Chain of Neuronal acetylcholine receptor subunit alpha-7 (Q05941 whole entry): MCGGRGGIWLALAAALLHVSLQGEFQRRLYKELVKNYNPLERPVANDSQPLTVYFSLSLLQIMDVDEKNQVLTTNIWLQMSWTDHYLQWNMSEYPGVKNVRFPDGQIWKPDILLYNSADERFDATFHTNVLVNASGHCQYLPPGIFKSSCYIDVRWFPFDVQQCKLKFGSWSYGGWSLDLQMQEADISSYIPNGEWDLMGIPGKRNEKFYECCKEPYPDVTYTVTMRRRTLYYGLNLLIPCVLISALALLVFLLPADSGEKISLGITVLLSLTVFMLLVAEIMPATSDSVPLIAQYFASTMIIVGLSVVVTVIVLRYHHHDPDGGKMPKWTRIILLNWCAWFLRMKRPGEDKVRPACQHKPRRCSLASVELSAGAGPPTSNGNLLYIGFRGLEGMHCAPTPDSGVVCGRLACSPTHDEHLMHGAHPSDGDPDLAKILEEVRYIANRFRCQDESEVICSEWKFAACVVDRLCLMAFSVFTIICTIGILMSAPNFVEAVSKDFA

Mus musculus [3] = assay: Antinociceptive activity in acute pain mouse model at 10 mg/kg, sc by tail flick method; format: functional; settings: route subcutaneous
In short: (§1)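 Mice, tail-flick assay: heat lamp aimed at the tail, with latency to flick recorded. Each mouse's baseline (2–4 s) was taken before treatment, and test latency was taken after sc dosing. Response was expressed as %MPE = [(test−control)/(maximum latency−control)×100]. ED50 values are reported with confidence limits, or as percent effect at the individual dose.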

Mus musculus [4] = assay: Inhibition of nicotine-induced antinociception in sc dosed acute pain mouse model by tail flick method; format: functional
Mus musculus [5] = assay: Antinociceptive activity in acute pain mouse model at 10 mg/kg, sc by hot plate method; format: functional; settings: route subcutaneous
In short: (§2)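 Mice were placed in a 10-cm glass cylinder on a hot plate held at 55.0 °C. Two control latencies, at least 10 min apart, were taken per mouse (normal 8–12 s). The endpoint was a jump or paw lick, and animals were tested 5 min after sc injection. Response was expressed as %MPE from test, control and maximum latencies. ED50 values are given with confidence limits, or as percent effect at a dose.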

Mus musculus [6] = assay: Inhibition of nicotine-induced antinociception in acute pain mouse model at 100 ug/kg, sc by hot plate method; format: functional; parameters: scale not given: the % may be the effect or the level left
Mus musculus [7] = assay: […] in mouse assessed as inhibition of nicotin induced hypothermia at 10 mg/kg, sc; format: functional; parameters: scale not given: the % may be the effect or the level left; settings: route subcutaneous
Mus musculus [8] = assay: Effect on rectal temperature in mouse at 1000 […], sc; format: functional; settings: route subcutaneous
In short: (§3)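 Rectal temperature was read with a thermistor probe inserted 24 mm, just before and at several times after sc saline or analog. The pre/post difference was calculated per mouse. Laboratory ambient temperature was 21–24 °C.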

Mus musculus [9] = assay: Effect on locomotor activity in sc dosed mouse assessed as spontaneous activity; format: functional
In short: (§4)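 Mice were placed in individual photocell activity cages 5 min after sc saline (0.9%) or analog. Photobeam interruptions (two banks of eight cells) were counted over the next 10 min. Data are the number of interruptions, and ED50 is reported with confidence limits or as percent effect at a dose.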

Mus musculus [10] = assay: Inhibition of nicotine-induced antinociception in acute pain mouse model at 10 ug/kg, sc by tail flick method; format: functional; parameters: scale not given: the % may be the effect or the level left
Mus musculus [11] = assay: Inhibition of nicotine-induced antinociception in acute pain mouse model at 10 ug/kg, sc by hot plate method; format: functional; parameters: scale not given: the % may be the effect or the level left
[12] = molecular target: Neuronal acetylcholine receptor subunit alpha-7 (Rattus norvegicus) (UniProt Q05941); assay: Displacement of [125I]iodoMLA from alpha-7 nAChR in rat cerebral cortex at 50 nM; format: tissue-based
Chain of Neuronal acetylcholine receptor subunit alpha-7 (Rattus norvegicus) (Q05941 whole entry): as above

Mus musculus [13] = assay: Inhibition of nicotine-induced antinociception in acute pain mouse model at 1000 ug/kg, sc by hot plate method; format: functional; parameters: scale not given: the % may be the effect or the level left
Mus musculus [14] = assay: Agonist activity in sc dosed mouse assessed as induction of hypothermia
Mus musculus [15] = assay: Effect on rectal temperature in mouse at 10 mg/kg, sc; format: functional; settings: route subcutaneous; in short: as §3
Mus musculus [16] = assay: Inhibition of nicotine-induced antinociception in sc dosed acute pain mouse model by hot plate method; format: functional
Mus musculus [17] = assay: Antinociceptive activity in acute pain mouse model at 20 mg/kg, sc by tail flick method; format: functional; settings: route subcutaneous; in short: as §1
Mus musculus [18] = assay: Antinociceptive activity in acute pain mouse model at 20 mg/kg, sc by hot plate method; format: functional; settings: route subcutaneous; in short: as §2
Mus musculus [19] = assay: Effect on rectal temperature in mouse at 2000 […], sc; format: functional; settings: route subcutaneous; in short: as §3
Mus musculus [20] = assay: […] in mouse assessed as inhibition of nicotin induced hypothermia at 20 mg/kg, sc; format: functional; parameters: scale not given: the % may be the effect or the level left; settings: route subcutaneous
Mus musculus [21] = assay: Effect on rectal temperature in mouse at 100 […], sc; format: functional; settings: route subcutaneous; in short: as §3
Mus musculus [22] = assay: Antinociceptive activity in sc dosed acute pain mouse model by tail flick method; format: functional; in short: as §1
Mus musculus [23] = assay: Antinociceptive activity in sc dosed in acute pain mouse model by hot plate method; format: functional; in short: as §2
Mus musculus [24] = assay: Effect on rectal temperature in mouse at 5000 […], sc; format: functional; settings: route subcutaneous; in short: as §3
Mus musculus [25] = assay: Inhibition of nicotine-induced antinociception in acute pain mouse model at 2000 ug/kg, sc by hot plate method; format: functional; parameters: scale not given: the % may be the effect or the level left
Mus musculus [26] = assay: Effect on rectal temperature in mouse at 20 mg/kg, sc; format: functional; settings: route subcutaneous; in short: as §3
Mus musculus [27] = assay: Effect on locomotor activity in mouse assessed as spontaneous activity at 10 mg/kg, sc; format: functional; settings: route subcutaneous; in short: as §4
Mus musculus [28] = assay: Antinociceptive activity in acute pain mouse model at 15 mg/kg, sc by hot plate method; format: functional; settings: route subcutaneous; in short: as §2
Mus musculus [29] = assay: Effect on rectal temperature in mouse at 10000 µg/kg, sc; settings: route subcutaneous

Chain of Neuronal acetylcholine receptor; alpha4/beta2 (P09483 whole entry): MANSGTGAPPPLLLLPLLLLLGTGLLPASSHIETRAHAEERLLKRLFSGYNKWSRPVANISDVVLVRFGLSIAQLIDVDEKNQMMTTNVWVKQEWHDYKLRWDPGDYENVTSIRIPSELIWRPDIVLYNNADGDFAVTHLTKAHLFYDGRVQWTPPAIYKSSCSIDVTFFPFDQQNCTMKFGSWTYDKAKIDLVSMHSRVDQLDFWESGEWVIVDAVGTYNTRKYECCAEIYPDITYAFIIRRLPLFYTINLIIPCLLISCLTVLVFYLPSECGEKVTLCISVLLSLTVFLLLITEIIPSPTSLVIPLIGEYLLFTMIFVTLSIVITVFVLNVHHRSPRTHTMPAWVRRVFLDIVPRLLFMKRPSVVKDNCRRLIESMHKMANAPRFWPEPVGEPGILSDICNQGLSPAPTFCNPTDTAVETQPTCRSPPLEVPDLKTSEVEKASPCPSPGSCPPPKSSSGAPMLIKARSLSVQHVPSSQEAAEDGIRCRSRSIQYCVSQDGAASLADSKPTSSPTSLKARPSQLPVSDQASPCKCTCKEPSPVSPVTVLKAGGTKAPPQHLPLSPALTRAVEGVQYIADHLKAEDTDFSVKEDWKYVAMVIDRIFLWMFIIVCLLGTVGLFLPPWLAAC
Chain of Neuronal acetylcholine receptor; alpha4/beta2 (P12390 whole entry): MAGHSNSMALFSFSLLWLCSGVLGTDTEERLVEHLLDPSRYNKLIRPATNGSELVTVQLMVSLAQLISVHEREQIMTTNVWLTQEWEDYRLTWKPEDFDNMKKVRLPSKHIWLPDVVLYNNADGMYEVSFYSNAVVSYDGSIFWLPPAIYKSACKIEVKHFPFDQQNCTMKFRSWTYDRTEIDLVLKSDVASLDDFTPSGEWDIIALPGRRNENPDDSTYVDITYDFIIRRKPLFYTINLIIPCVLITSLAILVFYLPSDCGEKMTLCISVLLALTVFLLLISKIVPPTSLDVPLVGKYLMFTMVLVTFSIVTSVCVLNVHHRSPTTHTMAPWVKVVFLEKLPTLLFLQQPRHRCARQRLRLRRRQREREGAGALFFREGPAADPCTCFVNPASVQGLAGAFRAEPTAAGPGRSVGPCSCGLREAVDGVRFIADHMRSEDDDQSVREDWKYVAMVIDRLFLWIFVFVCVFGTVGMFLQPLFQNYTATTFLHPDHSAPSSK

Row | Compound | Ki [1] [nM] | Ki [2] [nM] | Activity (Mus musculus [3]) [%] | AD50 (Mus musculus [4]) [µg/kg] | Activity (Mus musculus [5]) [%] | Activity (Mus musculus [8]) [%] | ED50 (Mus musculus [9]) [µg/kg] | ED50 (Mus musculus [14]) [µg/kg] | AD50 (Mus musculus [16]) [µg/kg] | other results
1 | Fc1ccc(-c2cncc(C3CC4CCC3N4)c2)cc1 (configuration not stated) | 0.15 | > 2000 | 3 | 13 | 13 | 0 | 3000 | – | – | Activity (Mus musculus [6]): 10%; Activity (Mus musculus [7]): -1.6%
2 | Clc1ccc(-c2cncc(C3CC4CCC3N4)c2)cc1 (configuration not stated) | 0.21 | > 2000 | 1 | – | 11 | 5 | 10500 | – | – | Activity (Mus musculus [10]): 0%; Activity (Mus musculus [11]): 0%; Activity (Mus musculus [7]): 2%
3 | Cl.Cl.c1ccc(-c2cncc(C3CC4CCC3N4)c2)cc1 (racemic) | 0.5 | – | 6 | 300 | 30 | 0 | 500 | 1500 | – | Activity [12]: 7%; Activity (Mus musculus [13]): 10%
4 | Cl.Cl.Fc1cccc(-c2cncc(C3CC4CCC3N4)c2)c1 (racemic) | 0.2 | > 2000 | 2 | 3.1 | 8 | – | 5000 | – | 3000 | Activity (Mus musculus [7]): 0%; Activity (Mus musculus [15]): 0%
5 | Cl.Cl.O=[N+]([O-])c1cccc(-c2cncc(C3CC4CCC3N4)c2)c1 (racemic) | 0.17 | > 2000 | – | – | – | – | 2500 | 37600 | – | Activity (Mus musculus [17]): 5%; Activity (Mus musculus [18]): 21%; Activity (Mus musculus [19]): 0%
6 | Cl.Cl.Cl.Clc1cccc(-c2cncc(C3CC4CCC3N4)c2)c1 (racemic) | 0.17 | > 2000 | – | 0.01 | – | 0 | 3800 | – | – | Activity (Mus musculus [17]): 1%; Activity (Mus musculus [18]): 10%; Activity (Mus musculus [13]): 0%; Activity (Mus musculus [20]): 0%
7 | Cl.Cl.O=[N+]([O-])c1ccc(-c2cncc(C3CC4CCC3N4)c2)cc1 (racemic) | 0.34 | > 2000 | 1 | 47 | 26 | – | 660 | 2900 | – | Activity (Mus musculus [6]): 10%; Activity (Mus musculus [21]): 0%
8 | COc1cccc(-c2cncc(C3CC4CCC3N4)c2)c1.Cl.Cl (racemic) | – | > 2000 | 1 | – | 20 | – | 2900 | – | – | Activity (Mus musculus [10]): 0%; Activity (Mus musculus [11]): 0%; Activity (Mus musculus [7]): 0%; Activity (Mus musculus [15]): 0%
9 | Cl.Fc1ncc(C2CC3CCC2N3)cc1-c1cccc(Cl)c1 (racemic) | 0.073 | – | – | 12 | 14 | 0 | – | – | 450 | –
10 | Cl.Nc1cccc(-c2cncc(C3CC4CCC3N4)c2)c1 (racemic) | 1.16 | > 2000 | – | – | – | – | 1500 | 3800 | – | ED50 (Mus musculus [22]): 6 µg/kg; ED50 (Mus musculus [23]): 650 µg/kg
11 | Cl.Nc1ccc(-c2cc(C3CC4CCC3N4)cnc2F)cc1 (racemic) | 0.095 | – | – | 5 | 10 | – | – | – | 1800 | Activity (Mus musculus [24]): 0%
12 | Cl.Fc1ccc(-c2cc(C3CC4CCC3N4)cnc2F)cc1 (racemic) | 0.029 | – | – | 0.5 | 15 | – | – | – | 230 | Activity (Mus musculus [21]): 0%
13 | Cl.Nc1ccc(-c2cncc(C3CC4CCC3N4)c2)cc1 (racemic) | 0.34 | > 2000 | 6 | 1 | 10 | – | – | – | – | Activity (Mus musculus [25]): 45%; Activity (Mus musculus [7]): 0%; Activity (Mus musculus [26]): 0%; Activity (Mus musculus [27]): 15%
14 | COc1cccc(-c2cc(C3CC4CCC3N4)cnc2F)c1.Cl (racemic) | – | – | – | 8 | 8 | – | – | – | 2000 | –
15 | Cl.Fc1ncc(C2CC3CCC2N3)cc1-c1ccc(Cl)cc1 (racemic) | 0.044 | – | – | 0.3 | 7 | 0 | – | – | 260 | Activity (Mus musculus [27]): 5%
16 | Cl.Fc1ncc(C2CC3CCC2N3)cc1-c1ccccc1 (racemic) | – | > 2000 | – | 500 | – | – | – | – | 1200 | Activity (Mus musculus [28]): 4%
17 | Cl.O=[N+]([O-])c1ccc(-c2cc(C3CC4CCC3N4)cnc2F)cc1 (racemic) | 0.009 | – | – | 3 | 10 | 0 | – | 3500 | 120 | –
18 | Cl.Fc1cccc(-c2cc(C3CC4CCC3N4)cnc2F)c1 (racemic) | 0.087 | – | – | 5 | – | 0 | – | – | – | Activity (Mus musculus [13]): 2%
19 | Cl.Nc1cccc(-c2cc(C3CC4CCC3N4)cnc2F)c1 (racemic) | – | – | – | 9 | 4 | – | – | – | 820 | Activity (Mus musculus [24]): 5%
20 | Clc1ccc(C2CC3CCC2N3)cn1 (racemic) [EPIBATIDINE] | – | – | – | – | – | – | 1 | 4 | – | ED50 (Mus musculus [22]): 6 µg/kg; ED50 (Mus musculus [23]): 4 µg/kg
21 | c1cncc(C2CC3CCC2N3)c1 (configuration not stated) [DESCHLOROEPIBATIDINE] | – | – | – | – | – | – | – | – | – | ED50 (Mus musculus [22]): 2 µg/kg
22 | CN1CCC[C@@H]1c1cccnc1 [R-NICOTINE] | – | – | – | – | – | – | 500 | 1000 | – | ED50 (Mus musculus [22]): 1300 µg/kg; ED50 (Mus musculus [23]): 650 µg/kg
23 | c1cnc2cc3c(cc2n1)[C@@H]1CNC[C@H]3C1 [VARENICLINE] | – | – | 11 | 0.2 | 10 | – | 2100 | 2800 | 470 | Activity (Mus musculus [29]): 0%
